Reference: ChEMBL document CHEMBL1155226, “Design, synthesis, and structure-activity relationship of a novel series of 2-aryl 5-(4-oxo-3-phenethyl-2-thioxothiazolidinylidenemethyl)furans as HIV-1 entry inhibitors” (J Med Chem, 2009)
pEC50: −log10 of the molar value.

Columns and labels:
[1] = tested on: Human immunodeficiency virus 1; assay: Antiviral activity against HIV1 isolate 94UG103 replication in human PBMC assessed as inhibition of p24 production after 7 days by ELISA; conditions: Human immunodeficiency virus 1, isolate 94UG103, 168 h
[2] = tested on: Human immunodeficiency virus 1; assay: Antiviral activity against HIV1 3B replication in human MT2 cells exposed to light assessed as inhibition of p24 production after 4 days by ELISA; conditions: Human immunodeficiency virus 1, 3B, MT2, 96 h
MT2 = assay: Cytotoxicity against human MT2 cells after 4 days by XTT assay; format: cell-based; conditions: mt2, 96 h
Summary of the method: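 Graded compound concentrations mixed with equal volume of MT-2 cells (5×10^5/mL), 37 °C for 4 days. XTT (1 mg/mL) with 0.02 μM phenazine methosulphate added, absorbance at 450 nm read after 4 h; CC50 calculated with CalcuSyn.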

[3] = tested on: Human immunodeficiency virus 1; assay: Antiviral activity against HIV1 3B replication in human MT2 cells under dark condition assessed as inhibition of p24 production after 4 days by ELISA; conditions: Human immunodeficiency virus 1, 3B, MT2, 96 h
[4] = Selectivity index, ratio of CC50 for human MT2 cells to EC50 for HIV1 3B replication in human MT2 cells exposed to light; format: toxicity, cell-based; conditions: read-out: Ratio CC50/EC50

Q: With `O=C(O)c1cncc(-c2ccc(/C=C3\SC(=S)N(CCc4ccccc4)C3=O)o2)c1` as the molecule, how does the pEC50 [1] read?
A: 6.35

Q: And the pEC50 [2]?
A: 7.38

Q: What about the CC50 (MT2) of the same molecule?
A: 38400 nM

Q: What about the pEC50 [3] of the same molecule?
A: 7.15

Q: What about the selectivity ratio [4] of the same molecule?
A: 915

Q: With `O=C(O)c1cc(-c2ccc(/C=C3\SC(=S)N(CCc4ccccc4)C3=O)o2)cnc1Cl` as the molecule, how does the pEC50 [1] read?
A: 6.22

Q: What about the pEC50 [2] of the same molecule?
A: 6.63

Q: And the CC50 (MT2)?
A: 38400 nM

Q: What about the pEC50 [3] of the same molecule?
A: 6.00

Q: And the selectivity ratio [4]?
A: 165

Q: With `Cc1c(C(=O)O)cncc1-c1ccc(/C=C2\SC(=S)N(CCc3ccccc3)C2=O)o1` as the molecule, how does the pEC50 [1] read?
A: 5.39

Q: And the pEC50 [2]?
A: 6.41

Q: And the CC50 (MT2)?
A: 78900 nM

Q: What about the pEC50 [3] of the same molecule?
A: 6.27

Q: And the selectivity ratio [4]?
A: 202

Q: Which results are given for `O=C(O)c1cc(-c2ccc(/C=C3\SC(=S)N(CCc4ccccc4)C3=O)o2)ccc1F`?
A: pEC50 [1]: 6.61; pEC50 [2]: 7.15; CC50 (MT2): 27000 nM; pEC50 [3]: 6.54; selectivity ratio [4]: 380

Q: What does the source list for `O=C(O)c1cc(-c2ccc(/C=C3\SC(=S)N(CCc4ccccc4)C3=O)o2)ccc1Br`?
A: pEC50 [1]: 6.78; pEC50 [2]: 6.50; CC50 (MT2): 3290 nM; pEC50 [3]: 6.80; selectivity ratio [4]: 10

Q: What does the source list for `O=C(O)c1cc(-c2ccc(/C=C3\SC(=S)N(CCc4ccccc4)C3=O)o2)ccc1O`?
A: pEC50 [1]: 5.58; pEC50 [2]: 5.89; CC50 (MT2): 14800 nM; pEC50 [3]: 6.58; selectivity ratio [4]: 12

Q: With `O=C(O)c1cc(-c2ccc(/C=C3\SC(=S)N(CCc4ccccc4)C3=O)o2)ccc1Cl` as the molecule, how does the pEC50 [1] read?
A: 7.14

Q: And the pEC50 [2]?
A: 7.29

Q: And the CC50 (MT2)?
A: 16800 nM

Q: And the pEC50 [3]?
A: 7.77

Q: And the selectivity ratio [4]?
A: 330

Q: With `O=C(O)c1cccc(-c2ccc(/C=C3\SC(=S)N(CCc4ccccc4)C3=O)o2)c1F` as the molecule, how does the pEC50 [1] read?
A: 6.10

Q: And the pEC50 [2]?
A: 7.03

Q: And the CC50 (MT2)?
A: 78300 nM

Q: What about the pEC50 [3] of the same molecule?
A: 7.23

Q: And the selectivity ratio [4]?
A: 835

Q: Which results are given for `CCc1ccc(-c2ccc(/C=C3\SC(=S)N(CCc4ccccc4)C3=O)o2)cc1C(=O)O`?
A: pEC50 [1]: 6.75; pEC50 [2]: 7.09; CC50 (MT2): 17400 nM; pEC50 [3]: 7.52; selectivity ratio [4]: 215

Q: With `O=C(O)c1cccc(-c2ccc(/C=C3\SC(=S)N(CCc4ccccc4)C3=O)o2)c1` as the molecule, how does the pEC50 [1] read?
A: 7.13

Q: What about the pEC50 [2] of the same molecule?
A: 7.36

Q: What about the CC50 (MT2) of the same molecule?
A: 19400 nM

Q: What about the pEC50 [3] of the same molecule?
A: 7.01

Q: And the selectivity ratio [4]?
A: 440

Q: With `O=C(O)c1cc(-c2ccc(/C=C3\SC(=S)N(CCc4ccccc4)C3=O)o2)cnc1Br` as the molecule, how does the pEC50 [1] read?
A: 6.45

Q: And the pEC50 [2]?
A: 6.57

Q: And the CC50 (MT2)?
A: 5530 nM

Q: What about the pEC50 [3] of the same molecule?
A: 6.64

Q: What about the selectivity ratio [4] of the same molecule?
A: 40

Q: With `COc1ccc(-c2ccc(/C=C3\SC(=S)N(CCc4ccccc4)C3=O)o2)cc1C(=O)O` as the molecule, how does the pEC50 [1] read?
A: 5.65

Q: What about the pEC50 [2] of the same molecule?
A: 5.89

Q: What about the CC50 (MT2) of the same molecule?
A: 28700 nM

Q: What about the pEC50 [3] of the same molecule?
A: 6.58

Q: What about the selectivity ratio [4] of the same molecule?
A: 22

Q: What does the source list for `Cc1ccc(-c2ccc(/C=C3\SC(=S)N(CCc4ccccc4)C3=O)o2)cc1C(=O)O`?
A: pEC50 [1]: 7.15; pEC50 [2]: 7.00; CC50 (MT2): 42100 nM; pEC50 [3]: 7.51; selectivity ratio [4]: 426

Q: With `Cc1c(C(=O)O)cccc1-c1ccc(/C=C2\SC(=S)N(CCc3ccccc3)C2=O)o1` as the molecule, how does the pEC50 [1] read?
A: 6.19

Q: What about the pEC50 [2] of the same molecule?
A: 7.37

Q: What about the CC50 (MT2) of the same molecule?
A: 26800 nM

Q: What about the pEC50 [3] of the same molecule?
A: 7.04

Q: And the selectivity ratio [4]?
A: 624

Q: What does the source list for `O=C(O)c1cccc(-c2ccc(/C=C3\SC(=S)N(CCc4ccccc4)C3=O)o2)c1Cl`?
A: pEC50 [1]: 7.48; pEC50 [2]: 7.19; CC50 (MT2): 6730 nM; pEC50 [3]: 7.11; selectivity ratio [4]: 105
